# SUMO1 PPI mod: alters human SUMO1 binding to SIM partners; P63165; SUMO1 binding to a labelled peptide, TR-FRET, 1 h; inhibition, % at 20 µM; 360,000 tested, 0.33% active; in the data active means inhibition above about 37%
# Target sequence (P63165 whole entry, looked up): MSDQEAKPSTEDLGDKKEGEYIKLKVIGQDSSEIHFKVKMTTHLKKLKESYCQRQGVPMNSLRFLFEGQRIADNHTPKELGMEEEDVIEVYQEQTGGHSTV
# STEP inh: inhibitors of human striatal-enriched phosphatase STEP; 360,000 tested, 0.25% active; AID 588621; recombinant STEP, OMFP fluorogenic substrate, fluorescence; inhibition, % at 20 µM; P54829;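 active means inhibition at 20 µM, scaled per plate between control wells, above about 37%, limit read from the data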;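 further: 0% = DMSO with enzyme and substrate and 100% = substrate only without enzyme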
#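 Material: STEP (striatal-enriched tyrosine phosphatase) enzyme, cell-free; Compound dosing: 20 µM single dose in 1% DMSO; Technique: fluorescence read at 480 nm ex / 540 nm em; Times: reaction 20 min, ambient temperature; Medium: 50 mM Bis-Tris pH 6.0 with 2.5 mM DTT and 0.005% Tween 20; Also added: OMFP at 25 µM.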
# Scp1 inh: inhibitors of human Scp-1 phosphatase; AID 493091; Recombinant Scp1, phosphopeptide, malachite green phosphate absorbance; inhibition, % at 20 µM; 340,000 tested, 0.88% active;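 active means inhibition above about 50% at 20 µM, limit read from the data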;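 further: plate controls were DMSO wells with enzyme for no effect and wells lacking enzyme for full effect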
# Target sequence (Q9GZU7 76-261 limits assumed): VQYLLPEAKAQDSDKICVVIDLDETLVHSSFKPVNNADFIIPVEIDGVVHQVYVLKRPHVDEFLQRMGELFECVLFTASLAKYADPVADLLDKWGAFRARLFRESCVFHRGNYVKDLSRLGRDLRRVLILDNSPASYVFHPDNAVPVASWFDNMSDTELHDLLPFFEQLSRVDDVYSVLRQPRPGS
#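 Times: enzyme reaction 45 min at room temperature, colour 5 min, stabilisation 30 min. Material: SCP-1 catalytic fragment, aa 76-261. Medium: Acidic Tris acetate buffer with magnesium and detergent. Signal: colorimetric free-phosphate detection, absorbance 630 nm. Read-out basis: % inhibition of SCP-1 phosphate liberation. Reagent: Phosphorylated 17-residue peptide substrate.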
# LMPTP inh: blocks human LMPTP phosphatase; 360,000 tested, 0.22% active; recombinant LMPTP-A, OMFP fluorogenic substrate, fluorescence intensity; inhibition, % at 20 µM; P24666;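 active means compounds that cut the enzyme signal by at least half of the control window in the single-dose screen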;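 further: plate controls were DMSO wells with enzyme plus substrate for no effect and substrate without enzyme for full effect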
# Target sequence (P24666 whole entry, looked up): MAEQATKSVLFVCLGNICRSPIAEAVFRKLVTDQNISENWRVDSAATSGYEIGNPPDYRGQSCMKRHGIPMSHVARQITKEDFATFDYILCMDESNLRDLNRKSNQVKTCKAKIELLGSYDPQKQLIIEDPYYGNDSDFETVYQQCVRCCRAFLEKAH
#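 Buffer or medium: Bis-Tris pH 6.0, DTT, detergent; Assay system: LMPTP-A enzyme; Quantity: 0.625 nM enzyme; Detection: endpoint fluorescence intensity; Times: 50 min dark incubation at room temperature; Controls: substrate-only low control, DMSO enzyme-plus-substrate high control; Doses: single 20 µM dose; Read-out: percent inhibition versus substrate-only and uninhibited controls; Reagent: 400 µM OMFP.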
# DNMT1 block: blocks human DNA methyltransferase DNMT1 | DNMT1 molecular beacon, Hinp1I cleavage, fluorescence | P26358 | AID 588458 | inhibition (reported as % activation of signal), % at 10 µM | 360,000 tested, 0.83% active; in the data active means inhibition above about 50%
# * hit, by the source's call; · = no result given. An excerpt weighted towards active compounds, which were near 1.7% of everything screened.
SMILES,SUMO1 PPI mod,STEP inh,Scp1 inh,LMPTP inh,DNMT1 block
Cc1ccc(N=Nc2c(N)[nH]n3c(=O)cc(-c4ccccc4)nc23)cc1,-9,21,36,70*,-25
COC(=O)c1cc(S(=O)(=O)N2CCN(c3ccc(C(C)=O)cc3)CC2)cn1C,-2,2,-7,-1,-3
Cc1cc(N2CCN(c3ccc([N+](=O)[O-])c4cccnc34)CC2)c2ccccc2n1,5,11,-13,97*,-31
CCOC(=O)c1cccc(-n2cccc2/C=C2\NC(=O)N(CC(=O)O)C2=O)c1,-16,0,-3,0,0
CCn1c(=O)cc(SCC(=O)NCc2ccccn2)c2ccccc21,7,0,0,-2,5
CCOc1ccc2nc(NC3=NC(c4ccc(OC)cc4)CC(=O)N3)nc(C)c2c1 (stereo unspecified),6,86*,11,57*,-8
O=C(O)CN1CCN(CC(=O)O)CCN(CC(=O)O)CCN(CC(=O)O)CC1,16,-3,-11,-1,3
Cn1c(N)c(C(=O)CNC2CCCCC2)c(=O)n(C)c1=O,7,-3,-8,-1,1
COC(=O)c1cccc(Nc2nc(-c3ccncc3)nc3ccccc23)c1,61*,13,-2,6,-6
Cc1ccc(C)c(OC(=O)C2CSC3(C)CCC(=O)N23)c1C (stereo unspecified),0,-1,0,-1,-1
CC(C)(C)[C@H](N)C(=O)N[C@H]1CCC2C3CC=C4C[C@@H](O)CC[C@]4(C)C3CC[C@@]21C (stereo partly specified),41*,1,0,-2,-31
CCOC(=O)N1CCN(C(=O)c2cn(C)c3ccc(S(=O)(=O)N4CCC(C)CC4)cc3c2=O)CC1,5,4,-2,0,1
N#Cc1cccc(OC(=O)C2CCN(C(=O)c3ccc(F)cc3)CC2)c1,-3,-3,·,0,0
Cc1cc2cc(C)c(NCCNC(=O)c3cccs3)nc2cc1C,50*,-1,7,2,13
NC(=O)c1ccc(NC(=O)CSC2=Nc3ccccc3C3CC=NN23)cc1 (stereo unspecified),47*,-2,-5,0,-1
CCOC(=O)C1(C)CCCN(C(=O)CCc2ccccc2)C1 (stereo unspecified),-7,0,·,0,4
C=C1/C=C(\C)C(C)(O)CC(O)CC(=O)C(O)C(O)C(C)CC(C)OC(=O)/C(C)=C/CC/C=C/C(OC)C(O)CC(C)C1 (stereo unspecified),2,1,-2,0,-5
C#CCOc1ccc(CNC[C@H]2O[C@@H](n3cnc4c(N)ncnc43)[C@H](O)[C@@H]2O)cc1,5,0,-2,0,5
Cc1ccc(C2(C)NC(=O)N(CC(=O)Nc3ccc4[nH]c(=O)[nH]c4c3)C2=O)cc1 (stereo unspecified),72*,0,2,4,1
CCc1ccc(S(=O)(=O)/N=C2\C=C(Nc3cccc(C(=O)O)c3)C(=O)c3ccccc32)cc1,36,4,12,7,64*
O=c1oc2ccccc2c(N2CCCC2)c1[N+](=O)[O-],0,0,-1,0,5
CN(C)CCN1C(=O)c2cccc3cc([N+](=O)[O-])cc(c23)C1=O,1,0,5,4,69*
O=c1cc(-c2ccc(O)c(O)c2)oc2cc(O[C@@H]3O[C@H](CO)[C@@H](O)[C@H](O)[C@H]3O)cc(O)c12,-16,2,-2,1,52*
COC(=O)c1sc(NC(=O)c2cc(-c3ccccc3)nc3ccccc23)c(C#N)c1C,4,91*,-9,1,-27
O=C(COc1ccc(Cl)cc1Cl)Nc1ccc(-c2ccc(N3CCOCC3)nn2)cc1,55*,-1,3,11,2
SMILES,SUMO1 PPI mod,STEP inh,Scp1 inh,LMPTP inh,DNMT1 block
OC[C@@H]1CN(Cc2ccc3c(c2)OCO3)C[C@H](n2cnc3c(NC4CCCC4)ncnc32)O1,-1,1,·,0,1
COc1cc(NC(=O)C2CCCN2S(=O)(=O)c2ccc3c(c2)CC(C)N3C(C)=O)cc(OC)c1 (stereo unspecified),-2,0,-6,0,0
COc1ccc(-c2ccc(C(=O)Nc3ccc4c(c3)OCO4)c3occc23)c(C)c1,5,0,·,4,-9
O=C(N/N=C/c1cc(Cl)cc([N+](=O)[O-])c1O)c1ccc2c(c1)OCO2,-21,99*,99*,60*,3
O=C(N/N=C/c1ccc([N+](=O)[O-])s1)c1cccc(Br)c1,-6,55*,97*,75*,21
CSc1ccccc1NC(=O)CSCc1ccccc1Br,3,2,-4,3,-7
O=C(c1cc(C2CCCCN2S(=O)(=O)c2cccs2)on1)N1CCOCC1 (stereo unspecified),44*,2,·,-1,0
Cc1ccccc1C(=O)N1CCC(C(N)=O)CC1,55*,2,-6,-2,2
COc1cc(N(C)C)ccc1C=c1c2ccccc2n2c1cc(-c1ccccc1)[n+]2C,-19,22,5,90*,-14
COc1ccc(NC(=O)CC(=O)Nc2ccc(OC)cc2)cc1,6,1,-2,0,3
O=C1C(SCCO)=C(SCCO)C(=O)c2ccccc21,35,24,-6,22,81*
CCN(C(=O)CSc1nnc(Nc2ccc(OC)cc2)s1)C1CCS(=O)(=O)C1 (stereo unspecified),49*,-3,10,1,11
COC(=O)C(Cc1ccc(O)cc1)NC(=O)c1ccc2c(c1)OCCO2 (stereo unspecified),2,-3,-1,-1,-2
COc1ccc(/C=N\NC(=O)c2cc(O)c(O)c(O)c2)cc1COc1ccc(C(=O)OCC(C)C)cc1,16,6,51*,12,-14
COCCNC(=O)C1(C)CCCN(CCSc2ccccc2)C1 (stereo unspecified),-1,0,·,-3,5
O=Nc1c(O)c2ccccc2c2ccccc12,-37,3,-8,4,58*
CCN1/C(=C/c2ccc3cc(C)cc(C)c3[n+]2CC)Sc2cc(C)ccc21,-41,4,32,48*,-34
O=C1/C(=C\c2ccco2)SC(=S)N1c1ccc(O)cc1,-11,3,-5,-2,-9
CCN(CC)C(=O)CSc1nnc(-c2ccccn2)n1-c1ccccc1OC,-1,2,-7,0,-3
COc1cc(C)c2c(c1C=O)Oc1c(c(C)c(O)c3c1C(O)OC3=O)OC2=O (stereo unspecified),78*,2,10,-9,-21
O=C1CC(N2CCC(c3nc4ccccc4o3)CC2)C(=O)N1Cc1cccs1 (stereo unspecified),57*,-2,-4,3,-3
COc1ccc(-c2cc(C#N)nc(N3CCNCC3)n2)cc1,3,2,-3,16,79*
CCCCn1c(NC(=O)c2ccco2)c(S(=O)(=O)c2ccc(C)cc2)c2nc3ccccc3nc21,42*,-2,-3,6,35
O=C(O)c1ccccc1-c1ccc(/C=C2\SC(=O)N(c3ccccc3)C2=O)o1,-12,10,26,1,14
CCOc1cccc(CNc2ccc(O)cc2)c1OCc1ccccc1Cl,44*,-6,-8,22,-46
CCOc1cccc(C(=O)Nc2cccc(-c3nnc(-c4ccccc4)o3)c2)c1,-1,2,0,4,-1
O=C(Cc1n[nH]c(=O)c2ccccc12)OCC(=O)c1ccc(F)cc1,6,1,-6,0,0
